Laboratory results taken from ChEMBL document CHEMBL4130355, “Development of a series of novel 4-anlinoquinazoline derivatives possessing quinazoline skeleton: Design, synthesis, EGFR kinase inhibitory efficacy, and evaluation of anticancer activities in vitro” (Eur J Med Chem, 2017).

Key:
[1] = molecular target: Epidermal growth factor receptor (Homo sapiens, UniProt P00533); details: HEK293, at 0.1 µM
HepG2 [2] = assay: Cell cycle arrest in human HepG2 assessed as accumulation at G2/M phase at 10 uM after 48 hrs by propidium iodide-staining based flow cytometry (reference value: 9.13%); assay type: functional
Outline: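 HepG2 cells at 5.0 × 10^5/well were grown 24 h, then treated at 0, 2.5, 5.0 or 10.0 µM for 48 h alongside medium-only wells. Cells fixed in 70% ice-cold ethanol for ≥24 h, treated with RNase A at 37 °C for 30 min, then stained with propidium iodide for 30 min at 4 °C in the dark. DNA content read by flow cytometry. Average of at least three experiments.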

HepG2 [3] = assay: Induction of mitochondrial membrane potential loss in human HepG2 cells assessed as mitochondrial membrane potential levels at 10 uM after 48 hrs by rhodamine-123 dye based FACS analysis (reference value: 90.4%); assay type: functional
A549 = assay: Antiproliferative activity against human A549 cells at 1 uM after 72 hrs by MTT assay relative to control; assay type: functional
Outline: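 MTT assay in triplicate wells. Cells (2 × 10^3/well) were attached 24 h, then treated at 0.1, 1, 10, 50 or 100 µM for 24, 48 or 72 h. MTT added for 4 h, SDS solubilisation, absorbance at 570/650 nm. Inhibition = 1 − (OD treated − blank)/(OD control − blank). Reported as mean ± SD of three independent experiments.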

HepG2 [4] = assay: Cytotoxicity against human HepG2 cells at 2.5 uM after 48 hrs by LDH release assay (reference value: 100%); assay type: functional
Outline: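 LDH release. HepG2 cells at 1.0 × 10^5/well were incubated 24 h at 37 °C, then treated at 2.5–40 µM for 48 h. Cells lysed with 2% lysate for 1 h gave the full-release (100%) reference; medium-only cells were the low control. LDH in the supernatant was measured per kit. Triplicates, three independent repeats.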

HepG2 [5] = assay: Antiproliferative activity against human HepG2 cells after 24 hrs by MTT assay; assay type: functional, cell-based; details: HepG2, 24 h
Outline: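 MTT read-out. Cells seeded at 2 × 10^3/well, attached 24 h at 37 °C in 5% CO2, then exposed to 0.1–100 µM for 24, 48 or 72 h. MTT for 4 h, formazan dissolved in 10% SDS/NH4Cl for 10 h, absorbance at 570 nm corrected at 650 nm. % inhibition computed against untreated and blank wells. IC50 is the mean of at least three independent experiments.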

Sequence of Epidermal growth factor receptor (P00533 whole entry): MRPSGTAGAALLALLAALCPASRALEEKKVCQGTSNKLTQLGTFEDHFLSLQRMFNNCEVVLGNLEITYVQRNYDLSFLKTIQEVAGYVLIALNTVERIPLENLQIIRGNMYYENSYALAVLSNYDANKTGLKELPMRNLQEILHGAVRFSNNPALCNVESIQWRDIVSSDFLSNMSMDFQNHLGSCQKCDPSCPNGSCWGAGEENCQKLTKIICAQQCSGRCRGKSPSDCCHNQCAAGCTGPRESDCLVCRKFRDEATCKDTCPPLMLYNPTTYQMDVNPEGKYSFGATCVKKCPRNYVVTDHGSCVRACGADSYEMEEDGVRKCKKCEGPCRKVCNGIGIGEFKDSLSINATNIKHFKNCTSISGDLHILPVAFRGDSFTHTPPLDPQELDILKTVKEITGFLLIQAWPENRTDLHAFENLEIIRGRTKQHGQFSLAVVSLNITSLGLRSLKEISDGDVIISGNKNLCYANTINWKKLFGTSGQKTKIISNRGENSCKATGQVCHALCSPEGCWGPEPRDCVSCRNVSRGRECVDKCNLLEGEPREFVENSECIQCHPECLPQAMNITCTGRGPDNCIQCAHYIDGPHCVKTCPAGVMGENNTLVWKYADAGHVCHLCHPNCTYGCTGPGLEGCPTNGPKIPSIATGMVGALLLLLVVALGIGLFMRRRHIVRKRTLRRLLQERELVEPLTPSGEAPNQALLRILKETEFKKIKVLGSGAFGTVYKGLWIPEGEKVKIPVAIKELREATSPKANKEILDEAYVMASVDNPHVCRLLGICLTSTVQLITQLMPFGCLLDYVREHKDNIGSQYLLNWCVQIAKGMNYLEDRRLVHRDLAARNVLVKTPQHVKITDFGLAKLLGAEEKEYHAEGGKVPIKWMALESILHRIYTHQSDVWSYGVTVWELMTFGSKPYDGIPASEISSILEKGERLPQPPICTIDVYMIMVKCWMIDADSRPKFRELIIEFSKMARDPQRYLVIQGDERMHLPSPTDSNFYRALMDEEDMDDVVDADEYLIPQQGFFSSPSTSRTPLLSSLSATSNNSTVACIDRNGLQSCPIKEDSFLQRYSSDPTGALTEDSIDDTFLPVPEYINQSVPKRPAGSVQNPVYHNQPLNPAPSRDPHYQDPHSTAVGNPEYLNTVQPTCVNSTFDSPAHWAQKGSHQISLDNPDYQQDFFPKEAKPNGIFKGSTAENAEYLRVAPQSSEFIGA

inhibition [1]: 73.1%
IC50 (HepG2 [5]): 13 µM
Structure (SMILES): COc1cc2c(Nc3ccc(C#N)cc3)ncnc2cc1OCCCN1CCC(c2ccccc2)CC1
Activity (HepG2 [2]): 9.57%
Activity (HepG2 [3]): 84%
Activity (A549): 1.5%
Activity (HepG2 [4]): 39.65%
